Experimental data from ChEMBL document CHEMBL1157130, “Cytotoxic naphthoquinones from Alkanna cappadocica ( perpendicular)” (J Nat Prod, 2010).

How the values were obtained:
HT-29 = test: Cytotoxicity against human HT-29 cells after 48 hrs by MTT assay; type: functional, cell-based; settings: HT-29, 48 h
Outline: (§1)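 Cells grown in RPMI 1640 or DMEM-Ham's F12 with 10% FBS, 2 mmol/L L-glutamine, penicillin/streptomycin, at 37 °C, 5% CO2. Exponential-phase cells seeded at 6000/well, incubated 24 h, then exposed 48 h to 0.1–10 µM compound (DMSO ≤0.1% final). MTT 0.5 mg/mL added for 3 h, formazan dissolved in DMSO, read at 570-690 nm. IC50 from % viability; three independent assays, triplicate wells.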

MDA-MB-231 = test: Cytotoxicity against human MDA-MB-231 cells after 48 hrs by MTT assay; type: functional, cell-based; settings: MDA-MB-231, 48 h; outline: as §1
PC-3 = test: Cytotoxicity against human PC3 cells after 48 hrs by MTT assay; type: functional, cell-based; settings: PC-3, 48 h; outline: as §1
AU565 = test: Cytotoxicity against human AU565 cells after 48 hrs by MTT assay; type: functional, cell-based; settings: AU565, 48 h; outline: as §1
HepG2 = test: Cytotoxicity against human HepG2 cells after 48 hrs by MTT assay; type: functional, cell-based; settings: HepG2, 48 h; outline: as §1
LNCaP = test: Cytotoxicity against human LNCAP cells after 48 hrs by MTT assay; type: functional, cell-based; outline: as §1
MCF7 = test: Cytotoxicity against human MCF7 cells after 48 hrs by MTT assay; type: functional, cell-based; settings: MCF7, 48 h; outline: as §1
HeLa = test: Cytotoxicity against human HeLa cells after 48 hrs by MTT assay; type: functional, cell-based; outline: as §1
SK-BR-3 = test: Cytotoxicity against human SKBR3 cells after 48 hrs by MTT assay; type: functional, cell-based; settings: SK-BR-3, 48 h; outline: as §1
DU-145 = test: Cytotoxicity against human DU145 cells after 48 hrs by MTT assay; type: functional, cell-based; settings: DU-145, 48 h; outline: as §1
SAOS-2 = test: Cytotoxicity against human Saos2 cells after 48 hrs by MTT assay; type: functional, cell-based; settings: SAOS-2, 48 h; outline: as §1
[1] = Cytotoxicity against human Hep3B cells after 48 hrs by MTT assay; type: functional, cell-based, Hep 3B2; outline: as §1
Vero = test: Cytotoxicity against african green monkey Vero cells after 48 hrs by MTT assay; type: cell-based; settings: Chlorocebus sabaeus; outline: as §1
NIH3T3 = test: Cytotoxicity against mouse 3T3 cells after 48 hrs by MTT assay; type: cell-based; settings: NIH3T3, 48 h; outline: as §1

Row | SMILES | IC50 (HT-29) [µM] | IC50 (MDA-MB-231) [µM] | IC50 (PC-3) [µM] | IC50 (AU565) [µM] | IC50 (HepG2) [µM] | IC50 (LNCaP) [µM] | IC50 (MCF7) [µM] | IC50 (HeLa) [µM] | IC50 (SK-BR-3) [µM] | IC50 (DU-145) [µM] | IC50 (SAOS-2) [µM] | IC50 [1] [µM] | IC50 (Vero) [µM] | IC50 (NIH3T3) [µM]
1 | COc1ccc(O)c2c1C(=O)C=C([C@H](CC=C(C)C)OC(=O)C=C(C)C)C2=O | 0.59 | 0.26 | 0.42 | 0.75 | 0.97 | 11.4 | 14.8 | 0.82 | 0.83 | 8.55 | 14.5 | 11.8 | 0.79 | 4.67
2 | COc1ccc(O)c2c1C(=O)C(CCC=C(C)C)=CC2=O | 5.98 | 5.11 | 7.48 | 7.08 | 8.05 | 11.1 | 11.9 | 6.38 | 6.52 | 12.1 | 12.5 | 24.5 | 6.39 | 6.57
3 | COc1ccc(O)c2c1C(=O)C=C([C@H](CC=C(C)C)OC(C)=O)C2=O | 0.62 | 0.09 | 0.78 | 0.59 | 0.87 | 11 | 14.1 | 0.66 | 0.44 | 7.41 | 13.8 | 10.2 | 0.59 | 0.66
4 | COc1ccc(O)c2c1C(=O)C=C(CCC=C(C)C)C2=O | 5.09 | 1.19 | 6.81 | 0.88 | 7.64 | 10.9 | 16 | 0.91 | 2.2 | 8.71 | 20.4 | 15.8 | 0.98 | 5.18
5 | CC(C)=CC[C@H](OC(=O)C=C(C)C)C1=CC(=O)c2c(O)ccc(O)c2C1=O | 0.8 | 0.32 | 1.1 | 0.62 | 1 | 11.3 | 5.15 | 0.96 | 0.68 | 4.81 | 0.84 | 4.09 | 0.32 | 0.77
6 | CC(=O)O[C@@H](CC=C(C)C)C1=CC(=O)c2c(O)ccc(O)c2C1=O [ACETYLALKANNIN] | 10.5 | 8.47 | 11 | 0.88 | 7.41 | 11.5 | 7.05 | 6.75 | 1.66 | 6.65 | 4.93 | 6.06 | 0.76 | 7.73
7 | CC(C)=CC[C@H](O)C1=CC(=O)c2c(O)ccc(O)c2C1=O [ALKANNIN] | 4.03 | 4.27 | 3.25 | 0.9 | 3.8 | 10.7 | 3.06 | 0.91 | 0.78 | 5.02 | 2.31 | 3.84 | 0.7 | 5.21
8 | CC(C)=CCCC1=CC(=O)c2c(O)ccc(O)c2C1=O [DEOXYSHIKONIN] | 5.12 | 5.08 | 4.29 | 0.92 | 0.9 | 12.2 | 0.79 | 0.85 | 0.69 | 1.24 | 0.85 | 6.02 | 0.66 | 5.84
9 | COc1cccc2c1C(=O)c1c(O)c3c(c(O)c1C2=O)C[C@@](O)(C(=O)CO)C[C@@H]3O[C@H]1C[C@H](N)[C@H](O)[C@H](C)O1 [DOXORUBICIN] | 2.05 | 2 | 3.16 |  |  |  |  |  |  |  |  |  |  | 3.7
10 | COc1cc([C@@H]2c3cc4c(cc3[C@@H](O[C@@H]3O[C@@H]5CO[C@@H](C)O[C@H]5[C@H](O)[C@H]3O)[C@H]3COC(=O)[C@H]23)OCO4)cc(OC)c1O [ETOPOSIDE] | 30.4 | 23.2 | 69.5 |  |  |  |  |  |  |  |  |  |  | 63
